# TDP2 inh – blocks human TDP2 phosphodiesterase activity. recombinant TDP2, T5PNP hydrolysis, p-nitrophenol absorbance 415 nm. inhibition, % at 12.8 µM. 370,000 tested, 0.34% active. AID 720702;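 active means inhibition above the mean of all tested compounds plus 3 SD, set per campaign, cut at about 25% in these data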;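 further: 0% = DMSO with enzyme and 100% = buffer with substrate but no TDP2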
#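 Read-out basis: percent inhibition. System: recombinant human TDP2. Buffer or medium: Mg2+-containing Tris-HCl buffer, pH 7.5. Repeats: single replicate. Timing: reaction 2 h, 37 °C. Benchmarks: high control without enzyme, low control DMSO plus TDP2. Probe or stimulus: 5 mM T5PNP. Doses: 12.8 µM only. Measured by: epi absorbance of p-nitrophenol freed from T5PNP by hydrolysis.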
# NSD2 inh – blocks human histone methyltransferase NSD2; O96028; NSD2 peptide methylation, AlphaScreen, 120 min; inhibition, % at 12.5 µM; 310,000 tested, 0.54% active; in the data active means inhibition above about 50%
# Target sequence (O96028 whole entry, looked up): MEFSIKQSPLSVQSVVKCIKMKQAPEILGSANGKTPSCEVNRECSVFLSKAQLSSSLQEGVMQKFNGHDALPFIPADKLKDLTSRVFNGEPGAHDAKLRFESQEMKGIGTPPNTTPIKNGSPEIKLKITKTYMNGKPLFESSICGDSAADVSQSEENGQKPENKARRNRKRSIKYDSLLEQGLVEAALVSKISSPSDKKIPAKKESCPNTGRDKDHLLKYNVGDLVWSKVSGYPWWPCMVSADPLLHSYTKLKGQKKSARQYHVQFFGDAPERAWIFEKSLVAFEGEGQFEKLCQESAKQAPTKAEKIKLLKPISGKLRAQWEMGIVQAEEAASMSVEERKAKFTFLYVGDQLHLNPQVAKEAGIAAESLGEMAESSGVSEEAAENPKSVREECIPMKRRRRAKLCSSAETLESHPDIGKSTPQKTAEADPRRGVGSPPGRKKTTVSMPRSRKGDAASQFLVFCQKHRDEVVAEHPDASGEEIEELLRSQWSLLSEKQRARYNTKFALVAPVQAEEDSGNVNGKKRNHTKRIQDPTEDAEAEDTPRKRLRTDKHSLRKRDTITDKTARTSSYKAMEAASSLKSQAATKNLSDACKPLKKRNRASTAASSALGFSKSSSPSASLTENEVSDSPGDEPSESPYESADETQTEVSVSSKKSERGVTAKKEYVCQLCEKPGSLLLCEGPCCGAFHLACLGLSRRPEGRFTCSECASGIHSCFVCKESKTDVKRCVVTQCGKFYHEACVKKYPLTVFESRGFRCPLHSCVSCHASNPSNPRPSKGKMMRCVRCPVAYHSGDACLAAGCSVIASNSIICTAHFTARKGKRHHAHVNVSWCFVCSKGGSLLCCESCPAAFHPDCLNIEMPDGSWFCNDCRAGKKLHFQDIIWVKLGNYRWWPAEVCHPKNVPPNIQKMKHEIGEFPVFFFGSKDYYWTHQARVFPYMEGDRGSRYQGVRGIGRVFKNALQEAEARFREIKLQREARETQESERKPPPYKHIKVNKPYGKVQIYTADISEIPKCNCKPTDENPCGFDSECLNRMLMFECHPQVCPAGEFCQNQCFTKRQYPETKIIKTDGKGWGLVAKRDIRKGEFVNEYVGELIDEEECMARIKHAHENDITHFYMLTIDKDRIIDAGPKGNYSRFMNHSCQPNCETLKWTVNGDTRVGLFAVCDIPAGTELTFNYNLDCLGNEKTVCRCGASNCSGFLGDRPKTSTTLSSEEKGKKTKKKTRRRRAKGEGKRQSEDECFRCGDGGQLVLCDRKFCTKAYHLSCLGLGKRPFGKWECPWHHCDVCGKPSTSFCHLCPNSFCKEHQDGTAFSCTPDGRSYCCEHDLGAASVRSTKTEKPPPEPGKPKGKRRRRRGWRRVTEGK
# UHRF1 MBD2 ctr – blocks human UHRF1 binding to methylated DNA; AID 687016; inhibition, % at 4.4 µM; 370,000 tested, 0.75% active; UHRF1 binding to methylated oligo, TR-FRET; in the data active means inhibition above about 21%;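 further: UHRF1 SRA domain binding a hemimethylated CpG hairpin DNA probe; 0% = median of test compound wells and 100% = reference inhibitor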
# MBD2 inh – MBD2-methylated oligo binding inhibition; Q9UBB5; TR-FRET, MBD2 binding to methylated oligonucleotide; inhibition, % at 4.4 µM; 370,000 tested, 0.31% active; AID 686964; in the data active means inhibition above about 13%
# LEDGF integ inh – blocks HIV-1 LEDGF/p75-dependent DNA integration; TR-FRET IN-LEDGF/p75 DNA integration, Eu/Cy5; inhibition, % at 3.7 µM; 370,000 tested, 0.64% active; AID 743269;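 active means inhibition above the screen-wide mean plus 3 SD, cut at about 13% in these data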;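 further: signal is the Cy5 over europium emission ratio at 671 and 618 nm; 0% = plate median of compound wells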
# Casp6 inh – blocks human caspase-6 cleavage activity; P55212; AID 686996; 350,000 tested, 0.53% active; inhibition, % at 12.5 µM; purified caspase-6, Z-VEID-R110 cleavage fluorescence;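 active means mean inhibition across replicates at least about 35%, with every replicate also reaching that limit, limit read from the data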;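 further: 0% = median of neutral control wells and 100% = no fluorescence left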
# IN multimer up – HIV-1 integrase multimerization activation, counter-screen | shares compounds with LEDGF integ inh | TR-FRET HIV-1 integrase multimerization, biochemical | activation, % at 7.7 µM | 2,000 tested, 17% active | AID 1053131; in the data active means activation above about 8.9%
# TR-FRET interf – counter-screen for LEDGF/p75 integration inhibitors: TR-FRET optical interference. shares compounds with LEDGF integ inh. TR-FRET optical interference counterscreen, HIV-1 IN multimerization. inhibition, % at 7.7 µM. 2,000 tested, under 10 active. AID 1053135;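 active means inhibition above the mean over all tested compounds plus 3 SD, which no compound reached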;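 further: 0% = integrase with antibodies and DMSO and 100% = antibodies without integrase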
# IN-LEDGF confirm – LEDGF/p75-dependent HIV-1 integration inhibition, confirmation; shares compounds with LEDGF integ inh; TR-FRET LEDGF/p75-dependent HIV-1 integration, biochemical; inhibition, % at 3.7 µM; 2,000 tested, 36% active; in the data active means inhibition above about 14%
# AlphaScreen art – counter-screen for NSD2 inhibitors: AlphaScreen artifacts; shares compounds with NSD2 inh; AlphaScreen artifact counterscreen, preloaded methylated H4 peptide; AC35, µM (highest dose often 10 µM), inactives show at the highest dose activity change, negative = signal loss; 1,500 tested, 9.4% active; AID 1053174; call rule not given here
# Numbers without * were called inactive; · = no result shown. An excerpt weighted towards active compounds, which were near 1.9% of everything screened.
SMILES,TDP2 inh,NSD2 inh,UHRF1 MBD2 ctr,MBD2 inh,LEDGF integ inh,Casp6 inh,AlphaScreen art,others
Cc1cccc(N2C(=O)/C(=C/c3ccc(CN(CCC#N)S(C)(=O)=O)o3)C(=O)NC2=S)c1,-8,·,7,-1,25*,·,·,IN multimer up=1;TR-FRET interf=-4;IN-LEDGF confirm=36*
O=C(O)[C@H]1[C@H](CO)[C@H]2Cn3c(ccc(-c4ccc(F)cc4)c3=O)[C@@H]1N2CC1CCCCC1,·,·,·,·,·,2,·,
COc1ccc(-n2c(O)c(C(C)=NCC3CCCO3)c(=O)[nH]c2=O)cc1 (stereo not given),-2,-1,4,3,-5,-4,·,
C[C@H](CO)N1C[C@H](C)[C@H](CN(C)C(=O)Oc2ccccc2)OCc2ccccc2-c2c(n(C)c3ccccc23)C1=O,·,·,·,·,·,1,·,
Clc1ccccc1Nc1ncnc(-n2cccc2)n1,-4,128*,0,0,-4,·,-5%,
CCNCCNc1ccc([N+](=O)[O-])c2cccnc12,2,100*,-27,-23,3,-4,-4%,
CCc1ccc(N2C(=O)NC(=O)/C(=C\c3cc(C)n(-c4cc(C(=O)O)cc(C(=O)O)c4)c3C)C2=O)cc1,1,20,14,-2,29*,31,·,IN multimer up=6;TR-FRET interf=-20;IN-LEDGF confirm=21*
CCCC(=O)NC1=C(N2CC2)C(=O)C(NC(=O)CCC)=C(N2CC2)C1=O,2,92*,-3,-15,3,21,-1%,
Cc1cccc(N=Nc2ccc(N(C)C)cc2)c1,-22,51*,-2,0,-2,2,8.4µM*,
O=C(O)[C@H]1[C@H](CO)[C@H]2Cn3c(ccc(C4=CCCC4)c3=O)[C@@H]1N2C(=O)Cc1ccccn1,·,·,·,·,·,2,·,
O=[N+]([O-])c1ccc(N(CCO)CCO)c2c1no[n+]2[O-],8,135*,-23,-27,10,-6,-1%,
CCOC(=O)[C@@H]1[C@@H]2NC(=S)N(C)[C@@]1(C)Oc1ccccc12,·,·,·,·,·,1,·,
Cc1ccccc1-c1ccc([C@H]2[C@@H](CO)N3CCCCN(C(=O)Cc4ccccn4)C[C@@H]23)cc1,·,·,·,·,·,-4,·,
Cc1cc(/C=C2\C(=O)NC(=O)N(c3ccc(F)cc3)C2=O)c(C)n1-c1ccc(C(=O)O)cc1,3,11,-1,0,4,3,·,
O=C(O)[C@H]1[C@H](CO)[C@H]2Cn3c(ccc(-c4ccccc4)c3=O)[C@@H]1N2C(=O)C1CCCCC1,·,·,·,·,·,-1,·,
COCCN1C(=O)/C(=C/c2c(OC)cc(OC)cc2OC)C(=O)N(c2ccccc2)C1=O,-10,52*,-4,-3,-5,-2,-1%,
CN(C)C(=O)On1c(-c2ccccc2)nc2ccc(Cl)cc21,4,1,2,0,2,·,·,
Nc1ccc(C2(c3ccc(N)cc3)CN3CCC2CC3)cc1,-1,176*,9,11,-1,·,-17%,
COC1CC2C=C(C)C=CC=CC(=O)NC(c3ccccc3)CC=CCCC(O)CC(=O)C2=C1O (stereo not given),9,1,19,5,22*,2,·,IN multimer up=5;TR-FRET interf=-24;IN-LEDGF confirm=50*
COC(=O)[C@H]1[C@H](CO)[C@H]2Cn3c(ccc(-c4ccccc4)c3=O)[C@@H]1N2S(=O)(=O)c1ccccc1C,·,·,·,·,·,2,·,
Cc1cc(/C=C2\C(=O)NC(=O)N(Cc3ccccc3Cl)C2=O)c(C)n1-c1ccc(C(=O)O)cc1,5,58*,22*,10,10,48*,-8%,
CC(=O)NC1=C(N2CC2C)C(=O)C(NC(C)=O)=C(N2CC2C)C1=O (stereo not given),10,115*,-2,-11,4,38*,-4%,
CN(C)c1ccccc1,-3,-3,1,-2,7,-1,·,
COC(=O)[C@@H]1[C@@H](CO)[C@@H]2Cn3c(ccc(-c4ccccc4F)c3=O)[C@H]1N2Cc1ccncc1,·,·,·,·,·,-1,·,
COc1ccc(-n2c(O)c(C(C)=NCCN3CCNCC3)c(=O)[nH]c2=O)cc1,-3,0,6,3,17*,·,·,IN multimer up=0;TR-FRET interf=2;IN-LEDGF confirm=3
SMILES,TDP2 inh,NSD2 inh,UHRF1 MBD2 ctr,MBD2 inh,LEDGF integ inh,Casp6 inh,AlphaScreen art,others
CCN(CC)CCCN=C(C)c1c(O)n(C2CCCCC2)c(=O)[nH]c1=O,6,49,3,-4,4,·,·,
O=C1C(=O)c2cccc3cccc1c23,6,10,-18,-6,4,0,·,
CCN1/C(=C/C=C/C2=[N+](CC)c3ccccc3C2(C)C)C(C)(C)c2ccccc21,-1,55*,-35,-32,-1,-30,-11%,
O=C(O)[C@H]1[C@H](CO)[C@H]2Cn3c(ccc(-c4ccncc4)c3=O)[C@@H]1N2C(=O)C1CCC1,·,·,·,·,·,1,·,
COC(=O)[C@H]1N[C@H]2c3ccc(C4=CCCC4)c(=O)n3C[C@H]2[C@@H]1CO,·,·,·,·,·,-2,·,
N#Cc1ccc(-c2ccc([C@@H]3[C@H](CO)N4CCCCN(C(=O)Cc5ccccc5)C[C@@H]34)cc2)cc1,·,·,·,·,·,2,·,
CC(=O)N(C)C1=Nc2ccc(Cl)cc2C(c2ccccc2)=[N+]([O-])C1,6,54*,-1,0,-1,-4,-2%,
COc1ccc(-c2ccc([C@@H]3[C@H](CO)N4CCCCN(C(=O)Cc5ccccc5)C[C@@H]34)cc2)cc1,·,·,·,·,·,-5,·,
Cc1ccc(N2C(=O)NC(=O)/C(=C\c3cc(C)n(-c4cc(C(=O)O)cc(C(=O)O)c4)c3C)C2=O)cc1,-8,28,26*,-1,36*,22,·,IN multimer up=2;TR-FRET interf=-8;IN-LEDGF confirm=11
O=c1cccc2n1CC1CC2CN(C(c2cccc(F)c2)c2sc3ncnn3c2O)C1 (stereo not given),-3,·,-2,-5,17*,1,·,IN multimer up=0;TR-FRET interf=2;IN-LEDGF confirm=1
CCC(=NCCCN(CC)CC)c1c(O)n(C2CCCCC2)c(=O)[nH]c1=O,-5,51*,9,-1,-1,·,-7%,
Cc1ccc(N2C(=O)NC(=O)/C(=C\C=C\c3ccco3)C2=O)cc1,-7,76*,8,2,41*,9,-6%,IN multimer up=0;TR-FRET interf=1;IN-LEDGF confirm=33*

# Assay outcomes as filed in PubChem.
